In ChEMBL document CHEMBL1140296, “Anilinodialkoxyquinazolines: screening epidermal growth factor receptor tyrosine kinase inhibitors for potential tumor imaging probes” (J Med Chem, 2005) one finds IC50 and logP data, which are given here for 16 molecules.

Series [1] deals with Receptor tyrosine-protein kinase erbB-4 (Homo sapiens, UniProt Q15303). Nature of the series: Inhibition of human ErbB4 tyrosine kinase phosphorylation expressed in human CEM/4 cells. It counts as functional, cell-based. In short, it runs like this: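 CEM cells expressing ErbB4, grown in RPMI with 10% heat-inactivated FBS and G418, then serum-starved 24 h at 37 °C. About 10^7 cells/mL given inhibitor at three to five concentrations for 2 h at 37 °C, chilled 20 min, then stimulated with NRG1β 100 ng/mL final for 7 min on ice. Lysate glycoproteins captured on ConA. Phosphotyrosine read by 4G10 immunoblot. IC50 read against DMSO standard curve.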

Series [2] in a line: Lipophilicity, log P of the compound. The settings on record: octanol/water. The format is physicochemical. In short, it runs like this: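 Log Po/w estimated by reversed-phase HPLC on a C8 column. Mobile phases were methanol with 0.25% 1-octanol and octanol-saturated water with 0.02 M MOPS and 0.15% n-decylamine, pH 7.4, at 1 mL/min. Uracil served as void marker. log k′w was obtained by linear extrapolation of retention over 60–85% methanol.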

The target of series [3] is T1, Epidermal growth factor receptor (Homo sapiens, UniProt P00533). Nature of the series: Inhibition of human EGFR tyrosine kinase phosphorylation expressed in mouse BaF3 cells. The format is functional, cell-based.
In series [4] the target is Receptor tyrosine-protein kinase erbB-2 (Homo sapiens, UniProt P04626). The series is described as follows: Inhibition of human ErbB2 tyrosine kinase phosphorylation expressed in mouse BaF3 cells. It counts as functional, cell-based.
The target of series [5] is T1, Epidermal growth factor receptor. The series is described as follows: Displacement of [125I]4-(3-iodoanilino)-6,7-dimethoxyquinazoline from EGFR tyrosine kinase in human A431 cell membranes. Also on record: species or system A-431. (In general: In a radioligand displacement assay an active substance lowers the binding of a labelled ligand.)

By IC50 is commonly meant the point on the concentration scale where inhibition reaches its midpoint. By logP is commonly meant the decadic logarithm of the partition coefficient of the neutral form, usually between octanol and water. A low value points to a more hydrophilic compound.

Receptor tyrosine-protein kinase erbB-4, sequence (Q15303 whole entry): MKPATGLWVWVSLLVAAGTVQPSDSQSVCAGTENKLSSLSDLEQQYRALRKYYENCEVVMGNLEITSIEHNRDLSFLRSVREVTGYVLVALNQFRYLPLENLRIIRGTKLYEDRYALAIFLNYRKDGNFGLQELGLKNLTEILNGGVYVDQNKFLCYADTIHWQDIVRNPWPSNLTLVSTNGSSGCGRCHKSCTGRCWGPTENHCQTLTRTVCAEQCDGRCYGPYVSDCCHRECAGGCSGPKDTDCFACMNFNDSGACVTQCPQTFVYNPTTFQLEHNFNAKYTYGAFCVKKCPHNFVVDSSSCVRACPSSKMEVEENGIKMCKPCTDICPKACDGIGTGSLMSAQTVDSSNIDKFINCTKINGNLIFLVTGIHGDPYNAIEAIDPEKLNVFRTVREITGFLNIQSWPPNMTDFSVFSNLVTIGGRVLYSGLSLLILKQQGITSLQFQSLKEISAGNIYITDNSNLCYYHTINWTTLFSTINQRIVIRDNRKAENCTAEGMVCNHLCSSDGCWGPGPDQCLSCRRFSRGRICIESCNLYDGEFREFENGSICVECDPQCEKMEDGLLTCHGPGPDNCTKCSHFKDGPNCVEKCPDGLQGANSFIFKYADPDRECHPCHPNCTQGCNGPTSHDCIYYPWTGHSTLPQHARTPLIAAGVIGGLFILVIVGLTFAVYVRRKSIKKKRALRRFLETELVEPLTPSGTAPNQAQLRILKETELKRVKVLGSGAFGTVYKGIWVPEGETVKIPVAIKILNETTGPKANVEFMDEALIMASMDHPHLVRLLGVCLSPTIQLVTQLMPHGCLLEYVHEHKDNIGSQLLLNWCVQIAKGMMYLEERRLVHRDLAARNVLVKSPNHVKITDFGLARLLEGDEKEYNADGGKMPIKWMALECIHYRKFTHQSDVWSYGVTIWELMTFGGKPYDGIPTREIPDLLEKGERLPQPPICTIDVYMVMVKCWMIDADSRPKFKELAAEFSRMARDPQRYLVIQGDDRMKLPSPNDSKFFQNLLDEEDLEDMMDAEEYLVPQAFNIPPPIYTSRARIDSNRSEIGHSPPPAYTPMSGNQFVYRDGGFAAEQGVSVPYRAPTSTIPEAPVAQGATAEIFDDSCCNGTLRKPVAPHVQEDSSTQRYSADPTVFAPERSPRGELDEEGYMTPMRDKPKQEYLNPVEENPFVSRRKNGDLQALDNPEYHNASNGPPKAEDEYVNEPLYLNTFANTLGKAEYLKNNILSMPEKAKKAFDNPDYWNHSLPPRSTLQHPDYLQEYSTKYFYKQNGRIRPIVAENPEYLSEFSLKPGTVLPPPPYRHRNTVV
Receptor tyrosine-protein kinase erbB-2, sequence (P04626 whole entry): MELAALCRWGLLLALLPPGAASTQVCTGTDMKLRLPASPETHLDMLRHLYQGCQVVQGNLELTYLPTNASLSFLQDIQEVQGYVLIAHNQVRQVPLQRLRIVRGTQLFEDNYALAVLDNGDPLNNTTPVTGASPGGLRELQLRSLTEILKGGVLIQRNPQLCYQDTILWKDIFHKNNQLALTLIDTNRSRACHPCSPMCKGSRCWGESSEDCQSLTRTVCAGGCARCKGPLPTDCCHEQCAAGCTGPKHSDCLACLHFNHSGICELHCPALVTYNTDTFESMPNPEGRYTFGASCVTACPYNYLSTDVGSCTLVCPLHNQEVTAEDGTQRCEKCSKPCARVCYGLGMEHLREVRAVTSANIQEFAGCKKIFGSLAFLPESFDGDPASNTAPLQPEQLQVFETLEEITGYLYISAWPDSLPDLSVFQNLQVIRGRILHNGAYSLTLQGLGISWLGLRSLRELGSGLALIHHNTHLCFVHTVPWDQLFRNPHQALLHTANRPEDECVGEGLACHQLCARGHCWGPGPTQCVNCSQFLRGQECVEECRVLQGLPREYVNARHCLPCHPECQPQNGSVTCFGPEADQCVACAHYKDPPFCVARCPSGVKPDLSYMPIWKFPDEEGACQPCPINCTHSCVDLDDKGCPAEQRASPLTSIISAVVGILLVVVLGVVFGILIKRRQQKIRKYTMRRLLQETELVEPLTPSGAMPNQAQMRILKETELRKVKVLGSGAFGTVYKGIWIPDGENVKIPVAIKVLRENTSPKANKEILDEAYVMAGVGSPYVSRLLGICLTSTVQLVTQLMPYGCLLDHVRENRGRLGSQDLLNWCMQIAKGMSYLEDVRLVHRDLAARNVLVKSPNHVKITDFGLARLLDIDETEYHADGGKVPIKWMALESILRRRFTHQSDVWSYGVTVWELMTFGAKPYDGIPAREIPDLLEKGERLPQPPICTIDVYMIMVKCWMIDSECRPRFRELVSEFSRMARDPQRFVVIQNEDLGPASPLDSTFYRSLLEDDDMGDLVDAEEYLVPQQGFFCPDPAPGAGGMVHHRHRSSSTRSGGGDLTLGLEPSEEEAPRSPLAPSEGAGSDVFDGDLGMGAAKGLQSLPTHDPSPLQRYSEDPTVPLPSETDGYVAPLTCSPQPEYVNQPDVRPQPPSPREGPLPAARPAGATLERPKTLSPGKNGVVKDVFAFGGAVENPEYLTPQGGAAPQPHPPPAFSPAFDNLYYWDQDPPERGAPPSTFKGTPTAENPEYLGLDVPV
T1 sequence (P00533 whole entry): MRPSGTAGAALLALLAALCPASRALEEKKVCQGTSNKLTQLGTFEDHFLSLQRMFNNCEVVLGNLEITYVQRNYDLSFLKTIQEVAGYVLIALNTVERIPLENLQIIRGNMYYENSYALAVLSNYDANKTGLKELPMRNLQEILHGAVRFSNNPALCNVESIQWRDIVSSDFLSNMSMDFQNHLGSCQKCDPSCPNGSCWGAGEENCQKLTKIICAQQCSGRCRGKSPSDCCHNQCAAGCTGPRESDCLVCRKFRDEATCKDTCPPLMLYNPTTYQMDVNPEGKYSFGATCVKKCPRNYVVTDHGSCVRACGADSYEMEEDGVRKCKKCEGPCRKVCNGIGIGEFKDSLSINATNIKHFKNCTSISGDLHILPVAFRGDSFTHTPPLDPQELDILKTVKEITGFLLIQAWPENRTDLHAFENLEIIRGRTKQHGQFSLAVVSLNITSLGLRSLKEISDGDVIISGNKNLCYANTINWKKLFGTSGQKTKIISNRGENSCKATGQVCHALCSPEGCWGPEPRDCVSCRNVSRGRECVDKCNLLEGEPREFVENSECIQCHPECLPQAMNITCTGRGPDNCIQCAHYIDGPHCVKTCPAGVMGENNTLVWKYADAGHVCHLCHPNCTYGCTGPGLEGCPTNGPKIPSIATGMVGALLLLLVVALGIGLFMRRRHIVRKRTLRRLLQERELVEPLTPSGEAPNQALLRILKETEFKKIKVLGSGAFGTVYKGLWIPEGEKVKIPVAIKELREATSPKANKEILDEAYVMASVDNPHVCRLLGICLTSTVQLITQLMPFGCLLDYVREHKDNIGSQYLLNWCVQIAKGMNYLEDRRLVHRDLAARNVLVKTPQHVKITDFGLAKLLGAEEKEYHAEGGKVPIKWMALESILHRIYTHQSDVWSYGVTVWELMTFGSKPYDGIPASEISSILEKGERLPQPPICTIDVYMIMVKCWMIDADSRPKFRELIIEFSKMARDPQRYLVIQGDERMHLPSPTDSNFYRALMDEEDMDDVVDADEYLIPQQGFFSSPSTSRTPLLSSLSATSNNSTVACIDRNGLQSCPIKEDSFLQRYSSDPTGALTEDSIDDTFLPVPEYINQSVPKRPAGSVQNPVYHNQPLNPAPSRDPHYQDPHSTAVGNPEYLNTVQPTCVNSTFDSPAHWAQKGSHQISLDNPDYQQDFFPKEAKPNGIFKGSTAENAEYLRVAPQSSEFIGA

Take `CCOc1cc2ncnc(NCc3ccc(F)cc3)c2cc1OCC`: the half-inhibitory concentration (IC50) in series [1] was above 0.1 µM; in series [3], 0.0066 µM; in series [4] it was 0.231 µM; in series [5], 0.017 µM. This molecule also gave a logP in series [2] of 3.78.

`CCOc1cc2ncnc(Nc3cc(F)cc(C(F)(F)F)c3)c2cc1OCC`: the log partition coefficient (logP) in series [2] amounted to 5.49. The values for the IC50 in series [3] and in series [5] were above 0.05 µM and 0.00895 µM, respectively.

Take `CCOc1cc2ncnc(Nc3ccccc3F)c2cc1OCC`: the lipophilicity (logP) in series [2] came out at 3.02. Moreover, the IC50 in series [3] worked out at 0.0158 µM; in series [5] it was 0.00931 µM.

`COc1cc2ncnc(Nc3cccc(Br)c3)c2cc1OC`: the concentration for half-maximal inhibition (IC50) in series [1] came out at 0.049 µM. The molecule also had a lipophilicity (logP) in series [2] of 3.49.

`COc1cc2ncnc(NCc3ccc(F)cc3)c2cc1OC` showed a logP in series [2] of 3.02.

With `CCOc1cc2ncnc(Nc3cccc(I)c3)c2cc1OCC`, the IC50 was determined as 0.059 µM in series [1], 0.0046 µM in series [3], 0.069 µM in series [4] and 0.00064 µM in series [5]. In series [2], this molecule came in with a logP of 4.62.

In series [2], `CCOc1cc2ncnc(Nc3cccc(Cl)c3)c2cc1OCC` showed a lipophilicity (logP) of 4.31. For the same molecule, the IC50 in series [3] amounted to 0.0012 µM; in series [5], 0.00038 µM.

On to `CCOc1cc2ncnc(Nc3cccc(Br)c3)c2cc1OCC`, for which the IC50 in series [1] was 0.05 µM; in series [3], 0.0032 µM; in series [4], 0.215 µM; in series [5], 0.00041 µM. In addition, the logP in series [2] is 4.4.

`COc1cc2ncnc(Nc3ccc(F)cc3)c2cc1OC`: in series [2], the logP was 2.87. Further, the IC50 in series [3] was 0.0191 µM; in series [5], 0.051 µM.

`CCOc1cc2ncnc(Nc3cccc(F)c3)c2cc1OCC` yielded a logP in series [2] of 3.71. For the same molecule, the IC50 stood at 0.0065 µM in series [3] and 0.00817 µM in series [5].

As to `COc1cc2ncnc(Nc3cccc(F)c3)c2cc1OC`, in series [2], the logP worked out at 2.96.

In series [2], `COc1cc2ncnc(Nc3cccc(I)c3)c2cc1OC` displayed a logP of 3.65. Also, the results for the IC50 in series [3] and in series [5] were 0.0064 µM and 0.00105 µM, respectively.

For `COc1cc2ncnc(Nc3cc(F)cc(C(F)(F)F)c3)c2cc1OC`, in series [2], the log partition coefficient (logP) came out at 4.66. In addition, the IC50 in series [3] was found to be 0.0191 µM; in series [5], 0.02 µM.

In series [2], `COc1cc2ncnc(Nc3ccccc3F)c2cc1OC` registered a lipophilicity (logP) of 2.2. For the same molecule, the IC50 in series [3] stood at 0.0128 µM; in series [5] it was 0.0322 µM.

In turn, `CCOc1cc2ncnc(Nc3ccc(F)cc3)c2cc1OCC` displayed a lipophilicity (logP) in series [2] of 3.73. Further, the IC50 in series [3] is 0.0231 µM; in series [5], 0.016 µM.

In series [2], `COc1cc2ncnc(Nc3cccc(Cl)c3)c2cc1OC` displayed a lipophilicity (logP) of 3.51.
